The test system of assay [1] is Mycobacterium tuberculosis. The assay is described as follows: Antituberculosis activity against 5 x 10^4 inoculum per tube Mycobacterium tuberculosis H37Rv after 24 hrs by Lowenstein-Jensen method. In kind it is functional. The method, boiled down:
(§1)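 Conventional Lowenstein-Jensen method. Compound dilutions were made from a DMSO stock and added to liquid L-J medium, which was sterilized by inspissation. Tubes were incubated 24 h at 37 °C, then streaked with H37Rv (5 × 10⁴ bacilli per tube) harvested into 0.85% saline. Growth was checked at 12, 22 and 28 days at 37 °C against medium-only controls. MIC was the concentration giving no colonies or <20 colonies.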

In the next assay the test system is Aspergillus clavatus. The assay is described as follows: Antifungal activity against 10^8 CFU/mL Aspergillus clavatus MTCC 1323 by broth microdilution method. It counts as functional. In a few lines: (§2)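 Fungal MTCC cultures came from IMTECH Chandigarh. Mueller-Hinton broth served as growth and dilution medium, with DMSO as diluent. Inoculum was set to 10⁸ CFU/mL by turbidity. Serial dilutions from a 2000 stock gave a primary screen at 500, 250 and 125, followed by a secondary dilution series for actives. MIC was the lowest concentration inhibiting growth.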

The subject of a further assay is Aspergillus niger. The assay is described as follows: Antifungal activity against 10^8 CFU/mL Aspergillus niger MTCC 282 by broth microdilution method. In kind it is functional. The method, boiled down:
as §2

The next assay deals with Candida albicans. The assay is described as follows: Antifungal activity against 10^8 CFU/mL Candida albicans MTCC 227 by broth microdilution method. In kind it is functional. In a few lines: as §2
Background: Dilution methods test growth across graded concentrations, often in twofold steps.

The next assay deals with Bacillus subtilis. The assay is described as follows: Antibacterial activity against 10^8 CFU/mL Bacillus subtilis MTCC 441 by broth microdilution method. In kind it is functional. The method, boiled down: (§3)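 MTCC bacterial strains from IMTECH Chandigarh were grown in Mueller-Hinton broth, which was also used to dilute the compounds. Inoculum was turbidity-adjusted to 10⁸ CFU/mL, and DMSO served as diluent. Compounds from a 2000 stock were screened first at 500, 250 and 125; actives were retested in a second dilution series. Tubes were incubated overnight at 37 °C, and MIC was the lowest concentration with no visible growth. Clear tubes were subcultured overnight at 37 °C to tell bacteriostatic from bactericidal.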

A further assay relates to Streptococcus pyogenes. The assay is described as follows: Antibacterial activity against 10^8 CFU/mL Streptococcus pyogenes MTCC 442 by broth microdilution method. It counts as functional. The method, boiled down: as §3
Another assay concerns Staphylococcus aureus. The assay is described as follows: Antibacterial activity against 10^8 CFU/mL Staphylococcus aureus MTCC 96 by broth microdilution method. In kind it is functional. The method, boiled down: as §3
Another assay concerns Salmonella typhi. The assay is described as follows: Antibacterial activity against 10^8 CFU/mL Salmonella typhi MTCC 98 by broth microdilution method. In kind it is functional, Salmonella enterica subsp. enterica serovar Typhi. To be noted: Salmonella enterica. In a few lines:
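Broth microdilution in Mueller-Hinton broth with MTCC strains, inoculum adjusted by turbidity to 10⁸ CFU/mL. Compounds were diluted from DMSO. Primary screen used 500, 250 and 125 concentrations, and actives were serially diluted further. Tubes were incubated overnight at 37 °C. MIC was the lowest concentration with no visible growth. Clear tubes were subcultured overnight at 37 °C to judge bacteriostatic versus bactericidal.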

The test system of another assay is Klebsiella pneumoniae. The assay is described as follows: Antibacterial activity against 10^8 CFU/mL Klebsiella pneumoniae MTCC 109 by broth microdilution method. In kind it is functional. In a few lines:
as §3

For the next assay, the system named is Escherichia coli. The assay is described as follows: Antibacterial activity against 10^8 CFU/mL Escherichia coli MTCC 443 by broth microdilution method. It counts as functional. In a few lines:
as §3

Another assay relates to Pseudomonas aeruginosa. The assay is described as follows: Antibacterial activity against 10^8 CFU/mL Pseudomonas aeruginosa MTCC 1688 by broth microdilution method. It counts as functional. The method, boiled down: as §3
For assay [2], the system named is Mycobacterium tuberculosis. The assay is described as follows: Antituberculosis activity against 5 x 10^4 inoculum per tube Mycobacterium tuberculosis H37Rv assessed as growth inhibition at 500 ug/mL incubated for 24 hrs measured after 28 days. In kind it is functional. The conditions noted are these: read-out: GI. The method, boiled down: as §1
Assay [3] concerns Mycobacterium tuberculosis. The assay is described as follows: Antituberculosis activity against 5 x 10^4 bacilli per tube Mycobacterium tuberculosis H37Rv assessed as growth inhibition at 62.5 ug/mL incubated for 24 hrs measured after 28 days. In kind it is functional. To be noted: read-out: GI. The method, boiled down:
as §1

Assay [4] deals with Mycobacterium tuberculosis. The assay is described as follows: Antituberculosis activity against 5 x 10^4 bacilli per tube Mycobacterium tuberculosis H37Rv assessed as growth inhibition at 1000 ug/mL incubated for 24 hrs measured after 28 days. In kind it is functional. To be noted: read-out: GI. The method, boiled down: as §1
Assay [5] concerns Mycobacterium tuberculosis. The assay is described as follows: Antituberculosis activity against 5 x 10^4 bacilli per tube Mycobacterium tuberculosis H37Rv assessed as growth inhibition at 25 ug/mL incubated for 24 hrs measured after 28 days. In kind it is functional. The conditions noted are these: read-out: GI. The method, boiled down:
as §1

Assay [6] relates to Mycobacterium tuberculosis. The assay is described as follows: Antituberculosis activity against 5 x 10^4 bacilli per tube Mycobacterium tuberculosis H37Rv assessed as growth inhibition at 250 ug/mL incubated for 24 hrs measured after 28 days. It counts as functional. The conditions noted are these: read-out: GI. The method, boiled down:
as §1

Converted amounts (≈) assume the structure as drawn. Where only a bound is given, the exact number is not on record here.

`CC1=C(c2nnc(/N=C3\C(=O)Nc4ccc(Br)cc43)s2)C(c2ccccc2)NC(=O)N1` (centres undefined): the MIC was 500 µg/mL (≈ 1010 µM) in [1], over 1000 µg/mL in the assay on Aspergillus clavatus, 500 µg/mL (≈ 1010 µM) in the assay with Aspergillus niger and 500 µg/mL (≈ 1010 µM) against Candida albicans. Also, the MIC99 in the assay on Bacillus subtilis was 100 µg/mL (≈ 202 µM); in the assay with Streptococcus pyogenes it was 100 µg/mL (≈ 202 µM); in the assay with Staphylococcus aureus it was 100 µg/mL (≈ 202 µM); against Salmonella typhi, 250 µg/mL (≈ 505 µM); with Klebsiella pneumoniae, 200 µg/mL (≈ 404 µM); in the assay on Escherichia coli, 250 µg/mL (≈ 505 µM). In addition, in the assay on Pseudomonas aeruginosa, the MIC99 is 250 µg/mL (≈ 505 µM). The inhibition of growth at 500 µg/mL in assay [2] was found to be 98%.

Regarding `CC1=C(c2nnc(/N=C3\C(=O)Nc4ccc([N+](=O)[O-])cc43)s2)C(c2ccccc2)NC(=S)N1` (centres undefined), the MIC in assay [1] amounted to 62.5 µg/mL (≈ 131 µM); with Aspergillus clavatus it was 250 µg/mL (≈ 524 µM); against Aspergillus niger, 100 µg/mL (≈ 209 µM); against Candida albicans, 250 µg/mL (≈ 524 µM). Moreover, the MIC99 against Bacillus subtilis is 100 µg/mL (≈ 209 µM); in the assay with Streptococcus pyogenes, 200 µg/mL (≈ 419 µM); against Staphylococcus aureus it was 100 µg/mL (≈ 209 µM); in the assay on Salmonella typhi it was 100 µg/mL (≈ 209 µM); against Klebsiella pneumoniae it was 100 µg/mL (≈ 209 µM); in the assay with Escherichia coli, 62.5 µg/mL (≈ 131 µM). Also, in the assay on Pseudomonas aeruginosa, the MIC99 is 100 µg/mL (≈ 209 µM). Also, in assay [3], the inhibition of growth at 62.5 µg/mL was 99%.

For the molecule `CC1=C(c2nnc(/N=C3\C(=O)Nc4ccc(I)cc43)s2)C(c2ccccc2)NC(=O)N1` (centres undefined), the MIC in assay [1] is 1000 µg/mL (≈ 1840 µM); in the assay with Aspergillus clavatus it was over 1000 µg/mL; with Aspergillus niger it was over 1000 µg/mL; with Candida albicans it was over 1000 µg/mL. Besides, the MIC99 against Bacillus subtilis was determined as 250 µg/mL (≈ 461 µM); with Streptococcus pyogenes, 200 µg/mL (≈ 369 µM); against Staphylococcus aureus, 250 µg/mL (≈ 461 µM); against Salmonella typhi it was 250 µg/mL (≈ 461 µM); in the assay on Klebsiella pneumoniae it was 250 µg/mL (≈ 461 µM); against Escherichia coli it was 250 µg/mL (≈ 461 µM). Further, in the assay with Pseudomonas aeruginosa, the MIC99 turned out to be 250 µg/mL (≈ 461 µM). Besides, the inhibition of growth at 1000 µg/mL in assay [4] came out at 98%.

Consider `CC1=C(c2nnc(/N=C3\C(=O)Nc4ccc(F)cc43)s2)C(c2ccccc2)NC(=S)N1` (centres undefined), for which the MIC is 25 µg/mL (≈ 55.5 µM) in assay [1], 100 µg/mL (≈ 222 µM) against Aspergillus clavatus, 100 µg/mL (≈ 222 µM) with Aspergillus niger and 100 µg/mL (≈ 222 µM) against Candida albicans. Moreover, the MIC99 came to 100 µg/mL (≈ 222 µM) against Bacillus subtilis; 100 µg/mL (≈ 222 µM) against Streptococcus pyogenes; 62.5 µg/mL (≈ 139 µM) with Staphylococcus aureus; 100 µg/mL (≈ 222 µM) in the assay on Salmonella typhi; 100 µg/mL (≈ 222 µM) against Klebsiella pneumoniae; 62.5 µg/mL (≈ 139 µM) in the assay with Escherichia coli. In the assay with Pseudomonas aeruginosa, this molecule returned an MIC99 of 62.5 µg/mL (≈ 139 µM). In addition, in assay [5], the inhibition of growth at 25 µg/mL turned out to be 99%.

For the molecule `CC1=C(c2nnc(/N=C3\C(=O)Nc4ccccc43)s2)C(c2ccccc2)NC(=S)N1` (centres undefined), the MIC in [1] is 500 µg/mL (≈ 1160 µM); with Aspergillus clavatus, 500 µg/mL (≈ 1160 µM); in the assay on Aspergillus niger it was 500 µg/mL (≈ 1160 µM); in the assay with Candida albicans it was over 1000 µg/mL. In addition, the MIC99 in the assay on Bacillus subtilis came to 200 µg/mL (≈ 462 µM); against Streptococcus pyogenes, 200 µg/mL (≈ 462 µM); in the assay on Staphylococcus aureus it was 200 µg/mL (≈ 462 µM); with Salmonella typhi, 200 µg/mL (≈ 462 µM); in the assay with Klebsiella pneumoniae, 200 µg/mL (≈ 462 µM); with Escherichia coli, 500 µg/mL (≈ 1160 µM). For the same molecule, the MIC99 with Pseudomonas aeruginosa amounted to 200 µg/mL (≈ 462 µM). Further, the inhibition of growth at 500 µg/mL in [2] was 98%.

In the case of NYSTATIN, the MIC with Aspergillus clavatus, against Aspergillus niger and against Candida albicans was 100 µg/mL each time.

`CCn1cc(C(=O)O)c(=O)c2cc(F)c(N3CCNCC3)cc21` [NORFLOXACIN]: the MIC99 in the assay with Bacillus subtilis, against Streptococcus pyogenes, against Staphylococcus aureus, in the assay on Salmonella typhi, with Klebsiella pneumoniae and against Escherichia coli was 10 µg/mL (≈ 31.3 µM) throughout. Further, the MIC99 with Pseudomonas aeruginosa stood at 10 µg/mL (≈ 31.3 µM).

Consider `CC1=C(c2nnc(/N=C3\C(=O)Nc4ccc(Br)cc43)s2)C(c2ccccc2)NC(=S)N1` (centres undefined), for which the MIC came to 250 µg/mL (≈ 489 µM) in assay [1], 500 µg/mL (≈ 978 µM) with Aspergillus clavatus, 500 µg/mL (≈ 978 µM) in the assay with Aspergillus niger and 500 µg/mL (≈ 978 µM) with Candida albicans. The MIC99 against Bacillus subtilis came out at 100 µg/mL (≈ 196 µM); in the assay with Streptococcus pyogenes, 100 µg/mL (≈ 196 µM); against Staphylococcus aureus, 100 µg/mL (≈ 196 µM); in the assay on Salmonella typhi, 250 µg/mL (≈ 489 µM); in the assay with Klebsiella pneumoniae, 200 µg/mL (≈ 391 µM); against Escherichia coli, 200 µg/mL (≈ 391 µM). Moreover, in the assay with Pseudomonas aeruginosa, the MIC99 came to 200 µg/mL (≈ 391 µM). Moreover, the inhibition of growth at 250 µg/mL in [6] worked out at 98%.

On to `O=C(N[C@H](CO)[C@H](O)c1ccc([N+](=O)[O-])cc1)C(Cl)Cl` [CHLORAMPHENICOL], for which the MIC99 in the assay with Bacillus subtilis, in the assay on Streptococcus pyogenes, in the assay with Staphylococcus aureus, in the assay on Salmonella typhi, with Klebsiella pneumoniae and in the assay on Escherichia coli was 50 µg/mL (≈ 155 µM) throughout. In the assay with Pseudomonas aeruginosa, the MIC99 worked out at 50 µg/mL (≈ 155 µM).

As a reminder, the MIC is the lowest concentration that inhibits growth of the organism. One may read the MIC99 as an inhibitory concentration at the 99% level, which refers to growth in some studies and to a panel of isolates in others. Low values mean higher susceptibility, high ones lower susceptibility.

(Values after ChEMBL document CHEMBL1833842, “1,3-Dihydro-2H-indol-2-ones derivatives: design, synthesis, in vitro antibacterial, antifungal and antitubercular study” (2011).)
